ChEMBL document CHEMBL3997810, “A Novel Potent Anticancer Compound Optimized from a Natural Oridonin Scaffold Induces Apoptosis and Cell Cycle Arrest through the Mitochondrial Pathway” (J Med Chem, 2017)
Calls of active or inactive are those of the source. The rule behind the calls is not given here.

Assays:
Bel-7402 [1] = test: Cell cycle arrest in human Bel7402 cells assessed as accumulation at S phase at 1 uM after 48 hrs by propidium iodide staining based flow cytometry (reference value: 8.78%); type: functional
MCF7 [2] = test: Induction of apoptosis in human MCF7 cells assessed as necrotic cells at 0.125 uM after 24 hrs by Annexin-V FITC/propidium iodide staining based flow cytometry (reference value: 0.102%); type: functional
NCI-H460 = test: Antiproliferative activity against human NCI-H460 cells after 48 hrs by MTT assay; type: functional, cell-based; conditions: NCI-H460, 48 h
Procedure, shortened: (§1)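 Colorimetric MTT assay. KB-3-1, NCI-H460 and Bel-7404 cells were seeded at 4000 cells/well; resistant KB/CP4, NCI-H460/MX20 and Bel-7404/CP20 were seeded at 7000 cells/well. Cells were pre-incubated 24 h at 37 °C, 5% CO2, then exposed to a compound concentration series for 48 h with DMSO ≤0.25%. Absorbance read at 570 nm. Quadruplicate wells, three repeats; means ± SD.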

[3] = Selectivity ratio of IC50 for human L02 cells to IC50 for human Bel7402 cells
MCF7 [4] = test: Cell cycle arrest in human MCF7 cells assessed as accumulation at S phase at 0.5 uM after 48 hrs by propidium iodide staining based flow cytometry (reference value: 37.18%); type: functional
Procedure, shortened: (§2)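 MCF-7 cells, 5 × 10^4 per well, seeded overnight, then exposed to 0.125–1 μM compound, or DMSO, for 48 h. Ethanol-fixed (70%, −20 °C, 12 h) and stained with PI/RNase at 37 °C for 30 min. Phase distribution determined by flow cytometry.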

Bel-7402 [5] = test: Cytotoxicity against human Bel7402 cells at 10 to 50 uM after 24 hrs by LDH assay; type: functional, cell-based
Procedure, shortened: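 Membrane integrity assay on MCF-7 and Bel-7402 cells seeded at ~5 × 10^3 per well for 24 h, then given compounds at 10, 20 or 50 μM. Culture medium collected and assayed with CytoTox-ONE LDH reagent for 10 min, followed by stop solution. Fluorescence read at Ex 560/Em 590 nm. Expressed as percentage of unstimulated cells.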

MCF7 [6] = test: Downregulation of CyclinB protein expression in human MCF7 cells after 48 hrs by Western blot method; type: functional, cell-based
Procedure, shortened: (§3)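 MCF-7 cells exposed to 0–1 μM compound for 48 h, then lysed on ice. Lysate (20 μg protein) run on 8–12% SDS-PAGE and transferred to PVDF. Probed overnight at 4 °C with primary antibodies, then fluorescent secondaries. Band densities normalized to β-actin. Mean ± SD of three independent experiments.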

Bel-7402 [7] = test: Cell cycle arrest in human Bel7402 cells assessed as accumulation at S phase at 4 uM after 48 hrs by propidium iodide staining based flow cytometry (reference value: 8.78%); type: functional
Bel-7402 [8] = test: Cell cycle arrest in human Bel7402 cells assessed as accumulation at G1 phase at 4 uM after 48 hrs by propidium iodide staining based flow cytometry (reference value: 34.61%); type: functional
Bel-7402 [9] = test: Cell cycle arrest in human Bel7402 cells assessed as accumulation at G1 phase at 1 uM after 48 hrs by propidium iodide staining based flow cytometry (reference value: 34.61%); type: functional
K562 = test: Antiproliferative activity against human K562 cells after 72 hrs by MTT assay; type: functional, cell-based; conditions: K562, 72 h
Procedure, shortened: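 MGC-803 and MCF-7 cells grown in DMEM (MCF-7 with 1× NEAA); Bel-7402 and K562 grown in RPMI 1640; all media with 10% FBS. Cells seeded at 3500/well, pre-incubated 24 h, then exposed to compounds in fresh medium (DMSO ≤0.25%) for 72 h at 37 °C. MTT read-out at 570 nm. Quadruplicate wells, repeated three times; means ± SD (n = 3).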

[10] = Antiproliferative activity against human BEL7404/CP20 cells after 48 hrs by MTT assay; type: functional, cell-based; conditions: BEL7404/CP20, 48 h; procedure, shortened: as §1
MCF7 [11] = test: Induction of apoptosis in human MCF7 cells assessed as live cells at 0.25 uM after 24 hrs by Annexin-V FITC/propidium iodide staining based flow cytometry (reference value: 97%); type: functional
MCF7 [12] = test: Induction of apoptosis in human MCF7 cells assessed as late apoptotic cells at 0.25 uM after 24 hrs by Annexin-V FITC/propidium iodide staining based flow cytometry (reference value: 0.255%); type: functional
MCF7 [13] = test: Induction of apoptosis in human MCF7 cells assessed as decrease in Bcl2 protein expression at 0.5 to 1 uM after 48 hrs by Western blot method; type: functional, cell-based; procedure, shortened: as §3
MCF7 [14] = test: Cell cycle arrest in human MCF7 cells assessed as accumulation at G1 phase at 0.5 uM after 48 hrs by propidium iodide staining based flow cytometry (reference value: 49.77%); type: functional; procedure, shortened: as §2
[15] = Antiproliferative activity against human KB/CP4 cells after 48 hrs by MTT assay; type: functional, cell-based; conditions: KB/CP4, 48 h; procedure, shortened: as §1
MCF7 [16] = test: Induction of apoptosis in human MCF7 cells assessed as live cells at 0.125 uM after 24 hrs by Annexin-V FITC/propidium iodide staining based flow cytometry (reference value: 97%); type: functional
Mus musculus [17] = test: Nephrotoxicity in Balb/c nude mouse xenografted with human MCF7 cells assessed as morphological changes in kidney at 20 mg/kg/day, iv for 4 weeks by hematoxylin and eosin staining based microscopic method; type: toxicity, organism-based; conditions: in vivo, 672 h
Procedure, shortened: (§4)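 Male BALB/c nude mice aged six weeks received 1 × 10^6 MCF-7 cells subcutaneously in the right flank. After 7 d they were randomized and dosed 20 mg/kg iv once daily in 10% DMF/2% poloxamer/88% saline; saline control. Heart, liver, spleen, lung and kidney were fixed in 4% paraformaldehyde, paraffin-embedded, sectioned at 5 μm, H&E stained and examined microscopically.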

MCF7 [18] = test: Induction of apoptosis in human MCF7 cells assessed as chromatin condensation at 0.125 to 1 uM after 36 hrs by Hoechst 33342 staining based fluorescence microscopic method; type: functional, cell-based
MCF7 [19] = test: Induction of ROS generation in human MCF7 cells at 1 uM after 36 hrs by DCF-DA staining based flow cytometry (reference value: 3.77%); type: functional
Procedure, shortened: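 MCF-7 cells exposed to 0–1 μM compound for 36 h, with DMSO as control; one arm pre-incubated with 2.5 mM NAC. Cells then loaded with DCF-DA at 37 °C for 15 min, harvested and resuspended in PBS. Fraction of DCF-positive cells measured by flow cytometry at Ex 480/Em 525 nm.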

Bel-7402 [20] = test: Cell cycle arrest in human Bel7402 cells assessed as accumulation at G1 phase at 2 uM after 48 hrs by propidium iodide staining based flow cytometry (reference value: 34.61%); type: functional
Mus musculus [21] = test: Toxicity in Balb/c nude mouse xenografted with human MCF7 cells assessed as morphological changes in lungs at 20 mg/kg/day, iv for 4 weeks by hematoxylin and eosin staining based microscopic method; type: organism-based; conditions: in vivo, 672 h; procedure, shortened: as §4
MCF7 [22] = test: Induction of apoptosis in human MCF7 cells assessed as late apoptotic cells at 0.5 uM after 24 hrs by Annexin-V FITC/propidium iodide staining based flow cytometry (reference value: 0.255%); type: functional
Bel-7402 [23] = test: Cell cycle arrest in human Bel7402 cells assessed as accumulation at S phase at 2 uM after 48 hrs by propidium iodide staining based flow cytometry (reference value: 8.78%); type: functional

`C=C1C(=O)[C@]23[C@H](OC(=O)/C=C/c4ccccc4)[C@H]1CC[C@H]2[C@]12C=CCC(C)(C)[C@H]1[C@H](O)[C@]3(O)OC2` gave an Activity (Bel-7402 [1]) of 8.51%, an Activity (MCF7 [2]) of 1.14% and an IC50 (NCI-H460) of 2620 nM. The “Ratio IC50” value [3] was 4.07, the Activity (MCF7 [4]) was 31.9% and the Activity (Bel-7402 [5]) was “inactive”. The Activity (MCF7 [6]) was “Dose-dependent effect”, the Activity (Bel-7402 [7]) was 9.55% and the Activity (Bel-7402 [8]) was 27.44%. It also gave an Activity (Bel-7402 [9]) of 32.12%, an IC50 (K562) of 290 nM and an IC50 [10] of 4730 nM. The Activity (MCF7 [11]) was 69.7%, the Activity (MCF7 [12]) was 19.6% and the Activity (MCF7 [13]) was “Active”. The Activity (MCF7 [14]) was 43.87%, the IC50 [15] was 1560 nM and the Activity (MCF7 [16]) was 84.9%. The Activity (Mus musculus [17]) was “Non-Toxic”, the Activity (MCF7 [18]) was “Active” and the Activity (MCF7 [19]) was 24.31%. The Activity (Bel-7402 [20]) was 31.15%, the Activity (Mus musculus [21]) was “Non-Toxic” and the Activity (MCF7 [22]) was 30.2%. It also gave an Activity (Bel-7402 [23]) of 10.78%.
